{"source": "paper PMC10201403", "about": "(Bioorganic & medicinal chemistry, 2023)", "key": {"C. hominis": {"test_system": "C. hominis", "settings": "gnotobiotic piglet; cited from earlier work"}, "C. parvum [1]": {"test_system": "C. parvum", "settings": "dairy calf; cited from earlier work"}, "C. parvum [2]": {"test_system": "C. parvum", "settings": "acute and chronic mouse models; cited from earlier work"}, "Cryptosporidium": {"test_system": "Cryptosporidium", "settings": "cited from earlier work"}, "C. parvum [3]": {"test_system": "C. parvum", "test": "In vitro Cryptosporidium parvum-infected HCT-8 cell assay", "type": "cell-based", "settings": "for LipE (pEC50 minus logP): Cp pEC50 and calculated logP; for EC50: Cryptosporidium parvum, HCT-8, read-out: EC50 in the Cp HCT-8 assay; for potency in the Cp HCT-8 assay, in words: C. parvum in HCT-8 cells"}, "hERG channel": {"target": "hERG channel (Homo sapiens, UniProt Q12809)", "sequence (Q12809 whole entry)": "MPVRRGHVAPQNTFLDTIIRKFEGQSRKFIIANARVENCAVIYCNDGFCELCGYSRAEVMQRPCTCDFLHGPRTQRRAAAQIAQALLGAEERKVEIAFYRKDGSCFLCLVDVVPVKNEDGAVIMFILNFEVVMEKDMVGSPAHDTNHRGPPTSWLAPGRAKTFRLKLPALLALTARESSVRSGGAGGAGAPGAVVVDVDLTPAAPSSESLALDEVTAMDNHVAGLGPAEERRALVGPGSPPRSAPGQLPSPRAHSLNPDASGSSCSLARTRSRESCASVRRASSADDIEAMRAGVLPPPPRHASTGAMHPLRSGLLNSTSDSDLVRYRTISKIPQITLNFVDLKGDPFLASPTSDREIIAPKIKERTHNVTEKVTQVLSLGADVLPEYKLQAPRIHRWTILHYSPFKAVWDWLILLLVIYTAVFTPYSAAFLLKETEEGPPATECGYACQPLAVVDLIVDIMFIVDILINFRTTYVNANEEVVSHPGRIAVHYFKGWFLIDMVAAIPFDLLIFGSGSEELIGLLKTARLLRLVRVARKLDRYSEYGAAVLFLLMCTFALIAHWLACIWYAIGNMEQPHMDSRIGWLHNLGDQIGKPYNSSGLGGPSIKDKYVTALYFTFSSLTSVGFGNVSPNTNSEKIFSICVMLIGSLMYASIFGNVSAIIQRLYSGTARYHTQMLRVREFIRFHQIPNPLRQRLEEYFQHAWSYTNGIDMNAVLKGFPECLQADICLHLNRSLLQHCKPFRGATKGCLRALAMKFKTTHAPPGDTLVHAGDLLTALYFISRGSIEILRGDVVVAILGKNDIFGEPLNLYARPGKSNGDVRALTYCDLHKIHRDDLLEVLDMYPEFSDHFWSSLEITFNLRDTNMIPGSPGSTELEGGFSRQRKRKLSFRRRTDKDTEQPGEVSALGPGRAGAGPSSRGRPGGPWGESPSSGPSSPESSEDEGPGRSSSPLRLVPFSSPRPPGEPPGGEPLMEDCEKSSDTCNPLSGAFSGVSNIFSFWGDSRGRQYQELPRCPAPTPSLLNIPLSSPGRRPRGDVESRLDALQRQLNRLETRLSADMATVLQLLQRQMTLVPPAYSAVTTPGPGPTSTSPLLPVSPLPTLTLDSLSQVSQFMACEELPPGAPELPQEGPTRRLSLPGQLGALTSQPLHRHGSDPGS", "test": "hERG-CHO automated patch clamp electrophysiology assay", "type": "cell-based", "settings": "10 μM"}, "[4]": {"target": "human potassium channel hERG (Homo sapiens, UniProt Q12809)", "sequence (Q12809 whole entry)": "as above", "test": "[3H]-dofetilide competitive binding assay", "settings": "10 μM", "summary_of_the_method": "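Radioligand competition on the human hERG potassium channel: test compound competes with [³H]-dofetilide, and binding is reported as percent inhibition of [³H]-dofetilide binding. Run by an outside contract laboratory.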"}}, "note": "Several values for one entry are separate records, joined by “and”; a condition that tells them apart may be missing. Equal values may be shown once. Entries after “also recorded” stand apart in the source; their conditions may differ. Where a name gives a salt, the structure may show the parent alone. Read-outs that look alike come from different tables or passages of the source.", "data": [{"smiles": "O=C(Nc1ccc(Cl)cc1)N1CCN(c2ccc3nncn3n2)CC1", "note": "[Compound 1]", "values": [{"measurement": "oral efficacy in vivo", "setting": "C. hominis", "value": "oral efficacy"}, {"measurement": "oral efficacy in vivo", "setting": "C. parvum [1]", "value": "oral efficacy"}, {"measurement": "oral efficacy in vivo", "setting": "C. parvum [2]", "value": "oral efficacy"}]}, {"smiles": "O=C(Cc1ccc(Cl)c(Cl)c1)N1CCN(c2ccc3nncn3n2)CC1", "note": "[Compound 2a, 1-(4-([1,2,4]triazolo[4,3-b]pyridazin-6-yl)piperazin-1-yl)-2-(3,4-dichlorophenyl)ethanone]", "values": [{"measurement": "efficacy in vivo", "setting": "Cryptosporidium", "value": "efficacious in vivo"}, {"measurement": "LipE (pEC50 minus logP)", "setting": "C. parvum [3]", "value": 3.3}]}, {"smiles": "CC(C)(C)OC(=O)N1CCN(C(=O)Cc2ccc(Cl)c(Cl)c2)CC1", "note": "[Compound 5, tert-Butyl 4-(2-(3,4-dichlorophenyl)acetyl)piperazine-1-carboxylate]", "values": [{"measurement": "EC50", "setting": "C. parvum [3]", "value": "≥ 20", "unit": "µM"}]}, {"smiles": "O=C(Cc1ccc(Cl)c(Cl)c1)N1CCN(C2=Nn3cnnc3CC2)CC1", "note": "[Compound 17a, 2-(3,4-dichlorophenyl)-1-(4-(7,8-dihydro-[1,2,4]triazolo[4,3-b]pyridazin-6-yl)piperazin-1-yl)ethanone]", "values": [{"measurement": "reduction of inhibition in hERG patch-clamp assay relative to 2a (SLU-2633)", "setting": "hERG channel", "value": "about two-fold"}, {"measurement": "LipE (pEC50 minus logP)", "setting": "C. parvum [3]", "value": 4.13}, {"measurement": "fold less potent than 2a (SLU-2633)", "setting": "C. parvum [3]; ratio of Cp EC50 values", "value": "7 fold and ~ 7 fold"}]}, {"smiles": "O=C(Cc1ccc(Cl)c(Cl)c1)N1CCN(c2nc3ccccc3s2)CC1", "note": "[Compound 29b, 1-(4-(benzo[d]thiazol-2-yl)piperazin-1-yl)-2-(3,4-dichlorophenyl)ethanone]", "values": [{"measurement": "potency in the Cp HCT-8 assay, in words", "setting": "C. parvum [3]", "value": "did not yield better potency"}]}, {"smiles": "O=C(Cc1ccc(Cl)c(Cl)c1)N1CCN(c2ccc3nonc3c2)CC1", "note": "[Compound 24, 1-(4-(benzo[c][1,2,5]oxadiazol-5-yl)piperazin-1-yl)-2-(3,4-dichlorophenyl)ethanone]", "values": [{"measurement": "EC50", "setting": "C. parvum [3]", "value": "20 to 30", "unit": "µM"}]}, {"smiles": "O=C(Cc1ccc(Cl)c(Cl)c1)N1CCN(c2ccccc2)CC1", "note": "[Compound 6a, 2-(3,4-dichlorophenyl)-1-(4-phenylpiperazin-1-yl)ethanone]", "values": [{"measurement": "effect in the hERG binding assay, in words", "setting": "[4]", "value": "does not exhibit significant effect"}]}, {"smiles": "Nc1nc2nc(N3CCN(C(=O)Cc4ccc(Cl)c(Cl)c4)CC3)ccc2s1", "note": "[Compound 31b, 1-(4-(2-aminothiazolo[4,5-b]pyridin-5-yl)piperazin-1-yl)-2-(3,4-dichlorophenyl)ethanone]", "values": [{"measurement": "potency in the Cp HCT-8 assay, in words", "setting": "C. parvum [3]", "value": "low micromolar range; also recorded: modestly potent"}, {"measurement": "fold more potent than methyl analog 31a", "setting": "C. parvum [3]; ratio of Cp EC50 values", "value": 5, "unit": "fold"}]}, {"smiles": "O=C(Cc1ccc(Cl)c(Cl)c1)N1CCN(c2ccn3nccc3n2)CC1", "note": "[Compound 19, 2-(3,4-dichlorophenyl)-1-(4-(pyrazolo[1,5-a]pyrimidin-5-yl)piperazin-1-yl)ethanone]", "values": [{"measurement": "EC50", "setting": "C. parvum [3]", "value": "20 to 30", "unit": "µM"}]}, {"smiles": "O=C(Cc1ccc(Cl)c(Cl)c1)N1CCN(c2ccc3nccn3n2)CC1", "note": "[Compound 18a, 2-(3,4-dichlorophenyl)-1-(4-(imidazo[1,2-b]pyridazin-6-yl)piperazin-1-yl)ethanone]", "values": [{"measurement": "potency in the Cp HCT-8 assay, in words", "setting": "C. parvum [3]", "value": "drastically reduced the potency"}]}, {"smiles": "O=C(Cc1ccc(Cl)c(Cl)c1)N1CCN(c2ncc([N+](=O)[O-])s2)CC1", "note": "[Compound 13, 2-(3,4-dichlorophenyl)-1-(4-(5-nitrothiazol-2-yl)piperazin-1-yl)ethanone]", "values": [{"measurement": "potency in the Cp HCT-8 assay, in words", "setting": "C. parvum [3]", "value": "weakly potent"}]}, {"smiles": "O=C(Nc1ccc(Cl)c(Cl)c1)N1CCN(c2cn3ccnc3cn2)CC1", "note": "[Compound 20, N-(3,4-dichlorophenyl)-4-(imidazo[1,2-a]pyrazin-6-yl)piperazine-1-carboxamide]", "values": [{"measurement": "EC50", "setting": "C. parvum [3]", "value": "20 to 30", "unit": "µM"}]}, {"smiles": "O=C(Cc1ccc(Cl)c(Cl)c1)N1CCNCC1", "note": "[Compound 4, 2-(3,4-dichlorophenyl)-1-(piperazin-1-yl)ethanone hydrochloride]", "values": [{"measurement": "EC50", "setting": "C. parvum [3]", "value": "≥ 20", "unit": "µM"}]}, {"smiles": "O=C(Nc1ccc(Cl)c(Cl)c1)N1CCN(C2=Nn3cnnc3CC2)CC1", "note": "[Compound 17b, N-(3,4-dichlorophenyl)-4-(7,8-dihydro-[1,2,4]triazolo[4,3-b]pyridazin-6-yl)piperazine-1-carboxamide]", "values": [{"measurement": "fold potency reduction compared to urea 2b", "setting": "C. parvum [3]; ratio of Cp EC50 values", "value": "~ 20 fold"}]}, {"smiles": "O=C(Nc1ccc(Cl)c(Cl)c1)N1CCN(c2nc3ccccc3[nH]2)CC1", "note": "[Compound 28, 4-(1H-benzo[d]imidazol-2-yl)-N-(3,4-dichlorophenyl)piperazine-1-carboxamide]", "values": [{"measurement": "potency in the Cp HCT-8 assay, in words", "setting": "C. parvum [3]", "value": "did not yield better potency"}]}, {"smiles": "O=C(Cc1ccc(Cl)c(Cl)c1)N1CCN(c2nc3ccccc3o2)CC1", "note": "[Compound 29a, 1-(4-(benzo[d]oxazol-2-yl)piperazin-1-yl)-2-(3,4-dichlorophenyl)ethanone]", "values": [{"measurement": "potency in the Cp HCT-8 assay, in words", "setting": "C. parvum [3]", "value": "did not yield better potency"}]}, {"smiles": "O=C(Nc1ccc(Cl)c(Cl)c1)N1CCN(c2ccc3nccn3n2)CC1", "note": "[Compound 18b, N-(3,4-dichlorophenyl)-4-(imidazo[1,2-b]pyridazin-6-yl)piperazine-1-carboxamide]", "values": [{"measurement": "potency in the Cp HCT-8 assay, in words", "setting": "C. parvum [3]", "value": "drastically reduced the potency"}]}]}
